Assay results taken from ChEMBL document CHEMBL1165856, “Naftifine-analogues as anti-Trypanosoma cruzi agents” (Eur J Med Chem, 2010).
In brackets after ≈: the same amount, converted by molar mass.

Assays:
Aspergillus niger = test: Antifungal activity against Aspergillus niger ATCC 9029 after 48 hrs; type: functional; details: ATCC 9029, 48 h
Method in brief: (§1)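 Aspergillus spp. were tested by CLSI M38-A broth microdilution in RPMI 1640 with MOPS at pH 7.0. Spore inoculum is 10³ CFU/mL, with two-fold compound dilutions and final DMSO ≤1%. Incubated at 35 °C in a moist, dark chamber. MIC is read visually as total growth inhibition, at a time set by growth of the control fungus.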

[1] = Cytotoxicity against mouse J774 cells after 48 hrs by MTT assay; type: cell-based; details: read-out: ID50
Method in brief: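 J-774 macrophages were seeded at 1 × 10⁵ cells/well in RPMI 1640 with 20% heat-inactivated FCS and left to attach for 48 h at 37 °C in 5% CO₂. Cells were then exposed to compounds for 48 h. MTT was added at 0.4 mg/mL final, formazan was dissolved in DMSO, and A595 was read. ID50 is the concentration cutting control absorbance by 50%, averaged over three experiments.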

Cryptococcus neoformans = test: Antifungal activity against Cryptococcus neoformans ATCC 32264 after 48 hrs; type: functional; details: Cryptococcus neoformans, ATCC 32264, 48 h; for MIC: read-out: MIC
Method in brief: (§2)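 CLSI M27-A2 broth microdilution in RPMI 1640 buffered to pH 7.0 with MOPS. Inoculum is 10³ CFU/mL from Sabouraud-grown yeasts. Compound is two-fold serially diluted, final DMSO ≤1%. Incubated at 35 °C in a moist, dark chamber and read visually at 48 h. MIC is the lowest concentration giving total growth inhibition.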

Trichophyton rubrum = test: Antifungal activity against Trichophyton rubrum C 113 after 48 hrs; type: functional; details: C 113, 48 h
Method in brief: (§3)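 Dermatophytes were tested by CLSI M38-A microdilution in MOPS-buffered RPMI 1640 at pH 7.0. Inoculum is 10³ CFU/mL, with two-fold serial compound dilutions and final DMSO ≤1%. Trays are kept at 28–30 °C in a moist, dark chamber. MIC is the lowest concentration with total growth inhibition, read visually when control growth allows.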

Aspergillus fumigatus = test: Antifungal activity against Aspergillus fumigatus ATCC 26934 after 48 hrs; type: functional; details: ATCC 26934, 48 h; method in brief: as §1
Nannizzia gypsea = test: Antifungal activity against Microsporum gypseum C 115 after 48 hrs; type: functional; details: C 115, 48 h; method in brief: as §3
[2] = test system: Trichophyton mentagrophytes; test: Antifungal activity against Trichophyton mentagrophytes ATCC 9972 after 48 hrs; type: functional; details: ATCC 9972, 48 h; method in brief: as §3
Candida tropicalis = test: Antifungal activity against Candida tropicalis C 131 2000 after 48 hrs; type: functional; details: Candida tropicalis, C 131 2000, 48 h; for MIC: read-out: MIC; method in brief: as §2
Saccharomyces cerevisiae = test: Antifungal activity against Saccharomyces cerevisiae ATCC 9763 after 48 hrs; type: functional; details: ATCC 9763, 48 h; method in brief: as §2
Candida albicans = test: Antifungal activity against Candida albicans ATCC 10231 after 48 hrs; type: functional; details: ATCC 10231, 48 h; method in brief: as §2
[3] = Selectivity index, ratio of ID50 for mouse J774 cells to ID50 for Trypanosoma cruzi Tulahuen 2; type: toxicity, cell-based; details: J774 cells versus Trypanosoma cruzi Tulahuen 2
Method in brief: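 Selectivity index is the ID50 in J-774 macrophages (48 h MTT) divided by the ID50 against Tulahuen 2 epimastigotes (day-5 A600 growth).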

Aspergillus flavus = test: Antifungal activity against Aspergillus flavus ATCC 9170 after 48 hrs; type: functional; details: ATCC 9170, 48 h; method in brief: as §1
Trypanosoma cruzi [4] = test: Antitrypanosomal activity against Trypanosoma cruzi Tulahuen 2; type: functional; details: read-out: ID50 (the source's name)
Method in brief: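 Epimastigotes were grown at 28 °C in BHI-tryptose with 5% FBS. Stationary-phase parasites are inoculated at 8 × 10⁶ cells/mL into medium containing increasing drug concentrations from DMSO stock (final DMSO ≤0.4%; vehicle control). Growth is followed by A600. ID50 is the concentration that halves the day-5 absorbance ratio relative to control.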

Trypanosoma cruzi [5] = test: Antitrypanosomal activity against Trypanosoma cruzi Tulahuen 2 at 25 uM; type: functional
Method in brief: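 Tulahuen 2 epimastigotes (8 × 10⁶ cells/mL, 28 °C, BHI-tryptose with 5% FBS) were exposed to a single drug concentration, with final DMSO ≤0.4% and a vehicle control. Percent growth inhibition = {1 − [(Ap − A0p)/(Ac − A0c)]} × 100, using A600 of drug and control cultures at day 0 and day 5.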

Row | Structure (SMILES) | MIC (Aspergillus niger) [µg/mL] | CC50 at 48 h [1] [µM] | MIC (Trichophyton rubrum) [µg/mL] | MIC (Aspergillus fumigatus) [µg/mL] | MIC (Nannizzia gypsea) [µg/mL] | MIC [2] [µg/mL] | MIC (Candida tropicalis) [µg/mL] | MIC (Saccharomyces cerevisiae) [µg/mL] | MIC (Candida albicans) [µg/mL] | selectivity ratio [3] | MIC (Aspergillus flavus) [µg/mL] | IC50 (Trypanosoma cruzi [4]) [µM] | also measured
1 | CN(C/C=C/C#CC(C)(C)C)Cc1cccc2ccccc12 [TERBINAFINE] | 1.56 (≈ 5.35 µM) | < 100 | 0.01 (≈ 0.0343 µM) | 0.78 (≈ 2.68 µM) | 0.04 (≈ 0.137 µM) | 0.025 (≈ 0.0858 µM) | 1.56 (≈ 5.35 µM) | 3.12 (≈ 10.7 µM) | 1.56 (≈ 5.35 µM) | < 10 | 0.78 (≈ 2.68 µM) | – | MIC (Cryptococcus neoformans): 0.39 µg/mL (≈ 1.34 µM)
2 | CN(C/C=C/c1ccccc1)CCCCCn1nc(OCc2ccccc2)c2cc([N+](=O)[O-])ccc21 | – | < 100 | – | – | – | – | – | – | – | < 12.8 | – | 7.8 | –
3 | CN(C/C=C/c1ccccc1)Cc1ccc2c(c1)[n+]([O-])c(C#N)c(N)[n+]2[O-] | – | – | – | – | – | – | – | – | – | – | – | – | inhibition at 25 µM (Trypanosoma cruzi [5]): 0%
4 | O=[N+]([O-])c1ccc2c(c1)c(OCc1ccccc1)nn2CCOCCN(CCC/C=C/c1ccccc1)CCOCCn1nc(OCc2ccccc2)c2cc([N+](=O)[O-])ccc21 | – | – | – | – | – | – | – | – | – | – | – | – | inhibition at 25 µM (Trypanosoma cruzi [5]): 0%
5 | Cc1c(C(=O)Nc2ccccc2)[n+]([O-])c2cc(CN3CCN(C/C=C/c4ccccc4)CC3)ccc2[n+]1[O-] | > 250 | – | 125 (≈ 245 µM) | > 250 | 125 (≈ 245 µM) | 125 (≈ 245 µM) | > 250 | > 250 | > 250 | – | > 250 | 25.4 | MFC (Trichophyton rubrum): > 250 µg/mL; MFC (Nannizzia gypsea): > 250 µg/mL; MFC [2]: > 250 µg/mL
6 | O=[N+]([O-])c1ccc2c(c1)c(OCc1ccccc1)nn2CCOCCN1CCN(C/C=C/c2ccccc2)CC1 | > 250 | < 100 | 125 (≈ 231 µM) | > 250 | 125 (≈ 231 µM) | 125 (≈ 231 µM) | > 250 | > 250 | > 250 | < 15.4 | > 250 | 6.5 | MIC (Cryptococcus neoformans): > 250 µg/mL; MFC (Trichophyton rubrum): > 250 µg/mL; MFC (Nannizzia gypsea): > 250 µg/mL; MFC [2]: > 250 µg/mL
7 | O=[N+]([O-])c1ccc2c(c1)c(OCc1ccccc1)nn2CCOCCNCCC/C=C/c1ccccc1 | – | < 100 | – | – | – | – | – | – | – | < 22.2 | – | 4.5 | –
8 | CC1(C)[N+]([O-])=c2ccc(CN3CCN(C/C=C/c4ccccc4)CC3)cc2=[N+]1[O-] | – | 109 | – | – | – | – | – | – | – | 4.4 | – | 25 | –
9 | C=CCNC(=S)N/N=C/c1ccc2c(c1)[n+]([O-])c(C(=O)OCC)c(-c1ccccc1)[n+]2[O-] | – | > 400 | – | – | – | – | – | – | – | > 33.3 | – | 7.5 | –
10 | C[C@@H]1[C@H](O)[C@@H](C)/C=C/C=C/C=C/C=C/C=C/C=C/C=C/[C@H](O[C@@H]2O[C@H](C)[C@@H](O)[C@H](N)[C@@H]2O)C[C@@H]2O[C@](O)(C[C@@H](O)C[C@@H](O)[C@H](O)CC[C@@H](O)C[C@@H](O)CC(=O)O[C@H]1C)C[C@H](O)[C@H]2C(=O)O [AMPHOTERICIN B] | 0.5 (≈ 0.541 µM) | – | 0.075 (≈ 0.0812 µM) | 0.5 (≈ 0.541 µM) | 0.125 (≈ 0.135 µM) | 0.075 (≈ 0.0812 µM) | 1.56 (≈ 1.69 µM) | 0.5 (≈ 0.541 µM) | 0.78 (≈ 0.844 µM) | – | 0.5 (≈ 0.541 µM) | – | MIC (Cryptococcus neoformans): 0.25 µg/mL (≈ 0.271 µM)
11 | CCOC(=O)c1c(-c2ccccc2)[n+]([O-])c2ccc(CN3CCN(C/C=C/c4ccccc4)CC3)cc2[n+]1[O-] | > 250 | < 100 | 125 (≈ 238 µM) | > 250 | 250 (≈ 477 µM) | 125 (≈ 238 µM) | 250 (≈ 477 µM) | 125 (≈ 238 µM) | 250 (≈ 477 µM) | < 10.5 | > 250 | 9.5 | MFC (Cryptococcus neoformans): 250 µg/mL (≈ 477 µM); MIC (Cryptococcus neoformans): 125 µg/mL (≈ 238 µM); MFC (Trichophyton rubrum): 250 µg/mL (≈ 477 µM); MFC (Nannizzia gypsea): > 250 µg/mL; MFC [2]: 250 µg/mL (≈ 477 µM); MFC (Candida tropicalis): > 250 µg/mL; MFC (Saccharomyces cerevisiae): 250 µg/mL (≈ 477 µM); MFC (Candida albicans): > 250 µg/mL
12 | C=CCNC(=S)N/N=C/c1ccc2c(c1)[n+]([O-])c(C(=O)Nc1ccccc1)c(-c1ccccc1)[n+]2[O-] | – | – | – | – | – | – | – | – | – | – | – | – | inhibition at 25 µM (Trypanosoma cruzi [5]): 18%
13 | Cc1c(C(=O)Nc2ccccc2)[n+]([O-])c2cc(CN(C)C/C=C/c3ccccc3)ccc2[n+]1[O-] | – | – | – | – | – | – | – | – | – | – | – | – | inhibition at 25 µM (Trypanosoma cruzi [5]): 34%
14 | CC1CS(=O)(=O)CCN1/N=C/c1ccc([N+](=O)[O-])o1 (stereo not drawn) [NIFURTIMOX] | – | – | – | – | – | – | – | – | – | > 33.3 | – | – | –
